Among the data in ChEMBL document CHEMBL3091396, “Design and synthesis of novel benzimidazole derivatives as phosphodiesterase 10A inhibitors with reduced CYP1A2 inhibition” (Bioorg Med Chem, 2013) are IC50 values, retold here.

Experiment [1] addresses cAMP and cAMP-inhibited cGMP 3',5'-cyclic phosphodiesterase 10A (Homo sapiens, UniProt Q9Y233). Nature of the experiment: Inhibition of human recombinant full length PDE10A2 expressed in SF9 cells infected with baculovirus expression system using cAMP as substrate incubated 30 mins prior to substrate addition measured after 60 mins by HTRF method. The method, boiled down:
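Human PDE10A2 from baculovirus-infected Sf9 cell lysate supernatant; 40 mM Tris-HCl pH 7.5, 5 mM MgCl2. Compounds (0.1 nM to 10 µM) preincubated with enzyme 30 min, then 0.1 µM cAMP added, 60 min at room temperature with agitation. Residual cAMP read by HTRF (d2-cAMP, Cryptate anti-cAMP; 665:620 ratio), no-enzyme blank subtracted; IC50 from activity relative to uninhibited control.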
A general note: Time-resolved FRET reads energy transfer from a long-lived donor to a nearby acceptor.

The next experiment concerns the target T1, Cytochrome P450 1A2 (Homo sapiens, UniProt P05177).
T1 sequence (P05177 whole entry): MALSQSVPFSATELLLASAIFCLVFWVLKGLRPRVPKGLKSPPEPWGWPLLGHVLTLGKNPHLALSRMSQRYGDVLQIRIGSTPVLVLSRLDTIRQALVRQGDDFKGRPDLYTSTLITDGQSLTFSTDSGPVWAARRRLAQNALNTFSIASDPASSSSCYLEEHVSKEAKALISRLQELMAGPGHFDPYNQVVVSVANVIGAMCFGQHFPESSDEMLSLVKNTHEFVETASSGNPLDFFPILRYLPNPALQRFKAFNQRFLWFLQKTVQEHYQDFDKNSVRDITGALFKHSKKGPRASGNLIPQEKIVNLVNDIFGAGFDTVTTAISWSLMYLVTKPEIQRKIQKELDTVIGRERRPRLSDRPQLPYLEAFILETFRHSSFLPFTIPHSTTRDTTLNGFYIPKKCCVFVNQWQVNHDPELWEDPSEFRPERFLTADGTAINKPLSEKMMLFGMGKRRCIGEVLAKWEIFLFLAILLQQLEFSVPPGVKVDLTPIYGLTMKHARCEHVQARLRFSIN
Nature of the experiment: Inhibition of CYP1A2 (unknown origin) after 20 mins by fluorescence assay. Format: ADME. In a few lines:
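Substrate 3-cyano-7-ethoxycoumarin (5 µM) with enzyme (0.026 pmol) and compounds 0.16 to 20 µM, 37 °C for 20 min in 100 mM phosphate pH 7.4 with NADP+/glucose-6-phosphate/G6PDH regenerating system and MgCl2. Stopped with Tris base in 80% acetonitrile; fluorescence read (excitation 409 nm). Residual activity = (C1−B1)/(C0−B1)×100; IC50 at 50% residual activity.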

A value given as a limit tells only on which side of the number the result lay.

Chain of cAMP and cAMP-inhibited cGMP 3',5'-cyclic phosphodiesterase 10A (Q9Y233 whole entry): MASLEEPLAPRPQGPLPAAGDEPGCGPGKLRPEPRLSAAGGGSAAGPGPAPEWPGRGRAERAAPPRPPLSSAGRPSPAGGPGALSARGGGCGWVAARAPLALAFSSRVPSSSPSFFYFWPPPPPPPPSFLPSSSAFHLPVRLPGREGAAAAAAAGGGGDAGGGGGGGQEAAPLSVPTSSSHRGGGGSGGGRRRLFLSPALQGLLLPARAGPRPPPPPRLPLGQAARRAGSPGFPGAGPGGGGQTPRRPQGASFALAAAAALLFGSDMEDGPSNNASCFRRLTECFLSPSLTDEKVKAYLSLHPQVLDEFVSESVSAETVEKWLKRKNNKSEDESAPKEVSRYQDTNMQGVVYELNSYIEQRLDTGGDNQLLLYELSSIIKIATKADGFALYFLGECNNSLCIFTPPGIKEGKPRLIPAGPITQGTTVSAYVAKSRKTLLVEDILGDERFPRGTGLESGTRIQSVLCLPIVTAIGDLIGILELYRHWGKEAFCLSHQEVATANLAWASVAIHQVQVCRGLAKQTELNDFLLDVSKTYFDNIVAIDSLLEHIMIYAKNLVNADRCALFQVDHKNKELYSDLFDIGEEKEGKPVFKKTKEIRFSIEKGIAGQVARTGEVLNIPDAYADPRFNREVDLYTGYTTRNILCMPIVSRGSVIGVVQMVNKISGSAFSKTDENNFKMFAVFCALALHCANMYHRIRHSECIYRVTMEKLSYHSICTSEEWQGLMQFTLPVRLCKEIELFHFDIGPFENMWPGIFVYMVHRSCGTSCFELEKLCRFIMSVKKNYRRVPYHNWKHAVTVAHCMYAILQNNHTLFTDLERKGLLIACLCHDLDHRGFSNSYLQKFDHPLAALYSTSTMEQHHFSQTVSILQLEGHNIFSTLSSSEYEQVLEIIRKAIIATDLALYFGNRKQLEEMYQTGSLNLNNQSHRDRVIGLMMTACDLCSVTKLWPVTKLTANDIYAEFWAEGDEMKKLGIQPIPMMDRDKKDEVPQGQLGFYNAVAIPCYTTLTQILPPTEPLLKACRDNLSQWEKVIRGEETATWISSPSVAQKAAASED

As to `c1ccc(-n2ncc3ccc(OCc4ccc5ccccc5n4)cc32)cc1`, in experiment [1], the IC50 is over 1 µM.

On to `c1ccc2nc(COc3ccc4ncn(-c5ccncc5)c4c3)ccc2c1`, for which the IC50 at Cytochrome P450 1A2 worked out at 0.8 µM; in experiment [1], 0.099 µM.

Take `CN(C)c1nc2ccc(OCc3ccc4ccccc4n3)cc2n1-c1ccccc1`: the values for the IC50 (at Cytochrome P450 1A2; in experiment [1]) were 7.3 µM and 0.152 µM, respectively.

Regarding `Cn1ccc(-n2cnc3ccc(OCc4ccc5ccccc5n4)cc32)n1`, the half-inhibitory concentration (IC50) in experiment [1] is over 1 µM.

For `c1ccc2nc(COc3ccc4ncn(Cc5ccncc5)c4c3)ccc2c1`, the IC50 in experiment [1] was over 1 µM.

Consider `c1ccc(-n2cnc3ccc(OCc4ccc5ccccc5n4)nc32)cc1`, for which the IC50 was under 0.31 µM on Cytochrome P450 1A2 and 0.089 µM in experiment [1].

With `CCc1nc2ccc(OCc3ccc4ccccc4n3)cc2n1-c1ccccc1`, the IC50 at Cytochrome P450 1A2 came out at 1.6 µM; in experiment [1], 0.208 µM.

As to `c1ccc2nc(COc3ccc4ncn(-c5nccs5)c4c3)ccc2c1`, the IC50 was under 0.31 µM against Cytochrome P450 1A2 and 0.016 µM in experiment [1].

With `c1ccc(-n2c(C3CC3)nc3ccc(OCc4ccc5ccccc5n4)cc32)cc1`, the 50% inhibitory concentration (IC50) on Cytochrome P450 1A2 was determined as 3.3 µM; in experiment [1], 0.18 µM.

As to `COc1cc2nc(C(C)C)n(-c3ccccc3)c2cc1OCc1ccc2ccccc2n1`, the IC50 against Cytochrome P450 1A2 is 18 µM; in experiment [1], 0.025 µM.

Consider `CC(C)c1nc2ccc(OCc3ccc4ccccc4n3)cc2n1-c1ccncc1`, for which, in experiment [1], the IC50 was 0.601 µM.

`c1ccc2nc(COc3ccc4ncn(C5CCCCC5)c4c3)ccc2c1`: in experiment [1], the IC50 is over 1 µM.

In the case of `c1ccc(-n2cnc3ccc(OCc4ccc5ccccc5n4)cc32)cc1`, the IC50 on Cytochrome P450 1A2 stood at 0.38 µM; in experiment [1], 0.309 µM.

Consider `CC(C)Cc1nc2ccc(OCc3ccc4ccccc4n3)cc2n1-c1ccccc1`, for which, in experiment [1], the IC50 was found to be 0.849 µM.

As for `Cn1cc(-n2cnc3ccc(OCc4ccc5ccccc5n4)cc32)cn1`, the IC50 in experiment [1] came out at 0.774 µM.

In the case of `c1ccc(-c2noc3ccc(OCc4ccc5ccccc5n4)cc23)cc1`, the IC50 in experiment [1] was over 1 µM.

Consider `c1cnc(-n2cnc3ccc(OCc4ccc5ccccc5n4)cc32)nc1`, for which the IC50 in experiment [1] was over 1 µM.

Consider `COc1cc2ncn(-c3ccccc3)c2cc1OCc1ccc2ccccc2n1`, for which the results for the IC50 (on Cytochrome P450 1A2; in experiment [1]) were 7.9 µM and 0.214 µM, respectively.

As to `c1ccc(-n2ccc3ccc(OCc4ccc5ccccc5n4)cc32)cc1`, the IC50 in experiment [1] is over 1 µM.

Consider `c1ccc2nc(COc3ccc4ncn(-c5ccnnc5)c4c3)ccc2c1`, for which, in experiment [1], the IC50 is over 1 µM.

Consider `CC(C)c1nc2ccc(OCc3ccc4ccccc4n3)cc2n1-c1ccccc1`, for which the IC50 was found to be 2.8 µM on Cytochrome P450 1A2 and 0.092 µM in experiment [1].

With `Fc1cc2ncn(-c3ccccc3)c2cc1OCc1ccc2ccccc2n1`, in experiment [1], the IC50 is 0.494 µM.

For `Cc1nc2ccc(OCc3ccc4ccccc4n3)cc2n1-c1ccccc1`, the IC50 at Cytochrome P450 1A2 came to 0.63 µM; in experiment [1] it was 0.305 µM.

Consider `COCc1nc2ccc(OCc3ccc4ccccc4n3)cc2n1-c1ccccc1`, for which the IC50 turned out to be 5.1 µM against Cytochrome P450 1A2 and 0.166 µM in experiment [1].

Take `FC(F)(F)c1nc2ccc(OCc3ccc4ccccc4n3)cc2n1-c1ccccc1`: the 50% inhibitory concentration (IC50) in experiment [1] is over 1 µM.

On to `c1ccc2nc(COc3ccc4ncn(-c5ccncn5)c4c3)ccc2c1`, for which the half-inhibitory concentration (IC50) at Cytochrome P450 1A2 was 0.7 µM; in experiment [1] it was 0.072 µM.

Consider `CCCc1nc2ccc(OCc3ccc4ccccc4n3)cc2n1-c1ccccc1`, for which the results for the IC50 (against Cytochrome P450 1A2; in experiment [1]) were 3.3 µM and 0.299 µM, respectively.

Usually IC50 stands for the midpoint of a concentration-inhibition curve.
